Tests used:
[1] = molecular target: T1, GABA-A receptor; anion channel (Bos taurus) (UniProt P10063+P08220+P20237+P08219+P10064+P22300); test: Inhibition of [3H]- flunitrazepam binding to GABA-A central benzodiazepine receptor of bovine cortical membranes at 10 uM
Method in brief: (§1)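 Filtration binding of [3H]flunitrazepam to bovine cerebral cortex membranes, freeze–thawed and washed in 50 mM Tris-citrate pH 7.4. […] IC50 taken from log-probit plots and converted to Ki, mean ± SEM of three determinations.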

[2] = molecular target: T1, GABA-A receptor; anion channel (Bos taurus); test: In vitro inhibition of [3H]- flunitrazepam binding to GABA-A central benzodiazepine receptor of bovine cortical membranes at 10 uM; method in brief: as §1
[3] = molecular target: T1, GABA-A receptor; anion channel (Bos taurus); test: Gamma AminoButyric Acid(GABA) ratio is the Ki without GABA / Ki with GABA; type: protein-complex assay
Method in brief: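 Ki for [3H]flunitrazepam displacement from bovine cortical membranes determined both without and with GABA. The ratio is Ki without GABA divided by Ki with GABA.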

[4] = molecular target: GABA-A receptor; anion channel; test: In vitro inhibition of [3H]- flunitrazepam binding to GABA-A benzodiazepine receptor of bovine cortical membranes; set-up: species or system Bos taurus; method in brief: as §1
[5] = molecular target: T1, GABA-A receptor; anion channel (Bos taurus); test: Specific [35S]- TBPS binding at high affinity site loated near chloride channel of GABA-A receptor chloride complex; type: protein-complex assay; set-up: concentration or dose not given beside the values
Method in brief: (§2)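 Bovine cerebral cortex membranes, freeze–thawed and washed in 50 mM Tris-citrate pH 7.4, incubated with 5 nM [35S]TBPS for 90 min at 25 °C in the same buffer plus 200 mM KBr and 0.1 mM EDTA. Compounds tested at 0.5 μM in ethanol (≤0.2%) with 1 μM GABA present. Nonspecific binding taken with 600 μM picrotoxinin. Bound ligand collected by filtration and counted by scintillation.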

[6] = Partition coefficient of compound; type: physicochemical; conditions: octanol/water
Method in brief: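 Shake-flask partition at room temperature between octanol and phosphate buffer pH 7.4. Solute measured spectrophotometrically in both phases, with phase volumes adjusted so each phase held enough compound. Run at four different solute concentrations.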

[7] = molecular target: T1, GABA-A receptor; anion channel (Bos taurus); test: In vitro displacement of [35S]-TBPS binding from GABA-A receptor relative to clonazepam; type: protein-complex assay; method in brief: as §2

| Structure (SMILES) | inhibition [1] | inhibition [2] | GABA ratio [3] | Ki [4] | further results |
| --- | --- | --- | --- | --- | --- |
| O=C(Nc1ccc(O)cc1)C(=O)c1c[nH]c2ccccc12 | 65% | – | – | – | – |
| O=C(Nc1ccccc1)C(=O)c1c[nH]c2ccccc12 | 10% | – | – | – | – |
| O=C(NCCCc1ccccc1)C(=O)c1c[nH]c2ccc([N+](=O)[O-])cc12 | 52% | – | – | – | – |
| COc1ccc(CNC(=O)C(=O)c2c[nH]c3ccccc23)cc1OC | – | 99% | 0.8 | 0.094 µM | – |
| COc1cc(CNC(=O)C(=O)c2c[nH]c3ccc(Cl)cc23)ccc1O | – | 99% | 1.03 | 0.027 µM | – |
| O=C(NCc1ccccc1F)C(=O)c1c[nH]c2ccccc12 | – | 94% | 0.86 | 0.66 µM | – |
| O=C(NCCCc1ccccc1)C(=O)c1c[nH]c2ccccc12 | – | 78% | 1 | 1.26 µM | – |
| O=C(NCc1ccccc1Cl)C(=O)c1c[nH]c2ccccc12 | – | 77% | 0.93 | 2.6 µM | – |
| COc1ccc(CNC(=O)C(=O)c2cn(C)c3ccccc23)cc1OC | – | 70% | 0.88 | 2.7 µM | – |
| COc1ccc(CNC(=O)C(=O)c2c[nH]c3ccc(Cl)cc23)cc1 | 81% | – | 1 | 0.107 µM | – |
| CCOC(=O)c1ncn2c1CN(C)C(=O)c1cc(F)ccc1-2 | – | – | – | – | Activity [5]: 15% |
| O=C(NCCCc1ccccc1)C(=O)c1c[nH]c2ccc(Cl)cc12 | 32% | – | – | – | – |
| O=C(NCc1ccc(F)cc1)C(=O)c1c[nH]c2ccccc12 | – | 99% | 1.16 | 0.052 µM | Activity [5]: 21%; logP [6]: 2.88 |
| O=C(NCc1cccc(Cl)c1)C(=O)c1c[nH]c2ccc(Cl)cc12 | – | 14% | – | – | – |
| O=C(NCc1ccc(O)cc1)C(=O)c1c[nH]c2ccccc12 | – | 96% | 1.35 | 0.43 µM | – |
| O=C(NCc1cccc(O)c1)C(=O)c1c[nH]c2ccc([N+](=O)[O-])cc12 | 95% | – | 1.32 | 0.065 µM | Activity [5]: 50% |
| COc1ccc(NC(=O)C(=O)c2c[nH]c3ccc([N+](=O)[O-])cc23)cc1 | 12% | – | – | – | – |
| COc1ccc(CNC(=O)C(=O)c2c[nH]c3ccccc23)cc1 | 97% | – | 1 | 0.163 µM | – |
| O=C(NCc1ccc(O)c(O)c1)C(=O)c1c[nH]c2ccccc12 | – | 95% | 1.56 | 0.349 µM | – |

| Structure (SMILES) | inhibition [1] | inhibition [2] | GABA ratio [3] | Ki [4] | further results |
| --- | --- | --- | --- | --- | --- |
| O=C(NCc1ccccc1Cl)C(=O)c1c[nH]c2ccc(Cl)cc12 | – | 40% | – | – | – |
| O=C(NCc1ccccc1)C(=O)c1c[nH]c2ccccc12 | 98% | – | 0.87 | 0.12 µM | Activity [5]: 29% |
| O=C(NCc1ccc(Cl)cc1)C(=O)c1c[nH]c2ccc([N+](=O)[O-])cc12 | – | 2% | – | – | – |
| COc1cc(CNC(=O)C(=O)c2c[nH]c3ccc([N+](=O)[O-])cc23)ccc1O | – | 100% | 1.07 | 0.013 µM | Activity [5]: 27% |
| COc1ccc(NC(=O)C(=O)c2c[nH]c3ccc(Cl)cc23)cc1 | 10% | – | – | – | – |
| Cn1cc(C(=O)C(=O)NCc2cccc(O)c2)c2ccccc21 | 17% | – | – | – | – |
| O=C(NCc1ccc(F)cc1)C(=O)c1c[nH]c2ccc(Cl)cc12 | – | 21% | – | – | – |
| O=C(NCc1ccc(O)cc1)C(=O)c1c[nH]c2ccc(Cl)cc12 | – | 98% | 1.1 | 0.15 µM | – |
| O=C(NCc1ccc(O)c(O)c1)C(=O)c1c[nH]c2ccc(Cl)cc12 | – | 96% | 1.33 | 0.18 µM | – |
| O=C(NCc1cccc(Cl)c1)C(=O)c1c[nH]c2ccccc12 | – | 96% | 0.95 | 0.16 µM | – |
| O=C(NCc1cccc(O)c1)C(=O)c1c[nH]c2ccccc12 | 91% | – | 1.25 | 0.82 µM | – |
| COc1cccc(CNC(=O)C(=O)c2c[nH]c3ccc([N+](=O)[O-])cc23)c1 | – | 84% | 0.91 | 0.038 µM | Activity [5]: 10% |
| O=C(Nc1ccccc1)C(=O)c1c[nH]c2ccc([N+](=O)[O-])cc12 | 0% | – | – | – | – |
| COc1ccc(CNC(=O)C(=O)c2c[nH]c3ccc([N+](=O)[O-])cc23)cc1 | 71% | – | 1.06 | 0.053 µM | Activity [5]: 2%; logP [6]: 2.17 |
| O=C(NCc1ccccc1F)C(=O)c1c[nH]c2ccc(Cl)cc12 | – | 39% | – | – | – |
| O=C(Nc1ccc(O)cc1)C(=O)c1c[nH]c2ccc(Cl)cc12 | 23% | – | – | – | – |
| O=C(NCc1ccccc1)C(=O)c1c[nH]c2ccc([N+](=O)[O-])cc12 | 55% | – | 1 | 0.117 µM | – |
| O=C(NCc1ccc(Cl)cc1)C(=O)c1c[nH]c2ccc(Cl)cc12 | – | 38% | – | – | – |
| COc1cccc(CNC(=O)C(=O)c2c[nH]c3ccccc23)c1 | – | 97% | 0.74 | 0.29 µM | – |

| Structure (SMILES) | inhibition [1] | inhibition [2] | GABA ratio [3] | Ki [4] | further results |
| --- | --- | --- | --- | --- | --- |
| COc1ccc(CNC(=O)C(=O)c2c[nH]c3ccc([N+](=O)[O-])cc23)cc1OC | – | 97% | 1 | 0.011 µM | Activity [5]: 31% |
| O=C(NCc1ccc(O)cc1)C(=O)c1c[nH]c2ccc([N+](=O)[O-])cc12 | 100% | – | 1.05 | 0.012 µM | Activity [7]: 10%; logP [6]: 2.67 |
| Cn1cc(C(=O)C(=O)NCc2ccc(Cl)cc2)c2ccccc21 | – | 86% | 1 | 1 µM | – |
| O=C(NCc1ccccc1)C(=O)c1c[nH]c2ccc(Cl)cc12 | 34% | – | 0.95 | 0.49 µM | – |
| O=C(NCc1cccc(O)c1)C(=O)c1c[nH]c2ccc(Cl)cc12 | 95% | – | 1.45 | 0.57 µM | – |
| O=C1CN=C(c2ccccc2Cl)c2cc([N+](=O)[O-])ccc2N1 | – | – | – | – | Activity [5]: 100% |
| O=C(NCc1ccccc1F)C(=O)c1c[nH]c2ccc([N+](=O)[O-])cc12 | – | 42% | – | – | – |
| O=C(NCc1cccc(Cl)c1)C(=O)c1c[nH]c2ccc([N+](=O)[O-])cc12 | – | 0% | – | – | – |
| O=C(Nc1ccc(O)cc1)C(=O)c1c[nH]c2ccc([N+](=O)[O-])cc12 | 76% | – | 1 | 1.8 µM | – |
| O=C(NCc1ccc(Cl)cc1)C(=O)c1c[nH]c2ccccc12 | – | 99% | 1.03 | 0.067 µM | Activity [5]: 27% |
| O=C(Nc1ccccc1)C(=O)c1c[nH]c2ccc(Cl)cc12 | 0% | – | – | – | – |
| COc1ccc(NC(=O)C(=O)c2c[nH]c3ccccc23)cc1 | 0% | – | – | – | – |
| COc1cc(CNC(=O)C(=O)c2c[nH]c3ccccc23)ccc1O | – | 96% | 1 | 0.14 µM | – |
| O=C(NCc1ccc(O)c(O)c1)C(=O)c1c[nH]c2ccc([N+](=O)[O-])cc12 | – | 98% | 1.35 | 0.048 µM | Activity [5]: 52% |
| O=C(NCc1ccccc1Cl)C(=O)c1c[nH]c2ccc([N+](=O)[O-])cc12 | – | 48% | – | – | – |
| O=C(NCc1ccc(F)cc1)C(=O)c1c[nH]c2ccc([N+](=O)[O-])cc12 | – | 24% | – | – | – |
| COc1ccc(CNC(=O)C(=O)c2c[nH]c3ccc(Cl)cc23)cc1OC | – | 94% | 0.82 | 0.03 µM | – |
| COc1cccc(CNC(=O)C(=O)c2c[nH]c3ccc(Cl)cc23)c1 | – | 89% | 0.79 | 0.162 µM | – |

— ChEMBL document CHEMBL1129605, “Synthesis, structure-activity relationships, and molecular modeling studies of N-(indol-3-ylglyoxylyl)benzylamine derivatives acting at the benzodiazepine receptor” (J Med Chem, 1996)
